From ChEMBL document CHEMBL3734650, “Synthesis and activity of novel 16-dehydropregnenolone acetate derivatives as inhibitors of type 1 5α-reductase and on cancer cell line SK-LU-1” (Bioorg Med Chem, 2015) come the findings set out here.

Assay [1] has as its system Syrian golden hamster. As to the kind of experiment: Increase of diameter of pigmented spot of flank organs in gonadectomized golden hamster at 1 mg/kg, sc qd for 6 days (reference value: 2.03 +/- 0.63 millimeter). The class given is functional, Mesocricetus auratus.
Assay [2] concerns Syrian golden hamster. As to the kind of experiment: Increase of seminal vesicles weight in gonadectomized golden hamster at 1 mg/kg, sc qd for 6 days (reference value: 96.11 +/- 12.5 mg). The class given is functional, Mesocricetus auratus.
Assay [3] concerns Syrian golden hamster. The experiment in a line: Increase of prostate weight in gonadectomized golden hamster at 1 mg/kg, sc qd for 6 days (reference value: 50.4 +/- 9.9 mg). The class given is functional, Mesocricetus auratus, Prostate gland.
Assay [4] concerns Syrian golden hamster. The experiment in a line: Increase of prostate weight in gonadectomized golden hamster at 1 mg/kg, sc qd for 6 days co-administered with 1 mg/kg of testosterone (reference value: 50.4 +/- 9.9 mg). The class given is functional, Mesocricetus auratus, Prostate gland.
In assay [5] the test system is Syrian golden hamster. The experiment in a line: Increase of seminal vesicles weight in gonadectomized golden hamster at 1 mg/kg, sc qd for 6 days co-administered with 1 mg/kg of testosterone (reference value: 96.11 +/- 12.5 mg). The class given is functional, Mesocricetus auratus.
In the next assay the test system is MCF7. As to the kind of experiment: Cytotoxicity against human MCF7 cells as growth inhibition at 50 uM. The assay is classed as functional. Put shortly:
(§1)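 Growth inhibition calculated from absorbance as 100 − (sample absorbance / vehicle absorbance × 100).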

The test system of assay [6] is Syrian golden hamster. As to the kind of experiment: Increase of diameter of pigmented spot of flank organs in gonadectomized golden hamster at 1 mg/kg, sc qd for 6 days co-administered with 1 mg/kg of testosterone (reference value: 2.03 +/- 0.63 millimeter). The class given is functional, Mesocricetus auratus.
The next assay concerns SK-LU-1. As to the kind of experiment: Cytotoxicity against human SKLU1 cells as growth inhibition at 50 uM. The class given is functional. Put shortly: as §1
The next assay has as its system PC-3. As to the kind of experiment: Cytotoxicity against human PC3 cells assessed as growth inhibition at 50 uM. The class given is functional. The essentials: as §1

Activity calls are given as the source filed them. The rule behind the calls is not given here.

As to `C[C@]12CC[C@H]3[C@@H](CCC4=CC(=O)CC[C@@]43C)[C@@H]1CC[C@@H]2O` [TESTOSTERONE], the Activity in the assay on Syrian golden hamster [1] was 5.65 mm; in the assay on Syrian golden hamster [2], 200.6 mg; with Syrian golden hamster [3], 98 mg.
Turning to `CC(C)(C)NC(=O)[C@H]1CC[C@H]2[C@@H]3CC[C@H]4NC(=O)C=C[C@]4(C)[C@H]3CC[C@]12C` [FINASTERIDE], the figures for the Activity with Syrian golden hamster [4], in the assay with Syrian golden hamster [5] and in the assay on Syrian golden hamster [6] were 69.6 mg, 161.4 mg and 3.57 mm, respectively. Besides, the “growth inhibition (GI)” value with MCF7, with SK-LU-1 and in the assay on PC-3 was “inactive” each time.
